Columns and labels:
[1] = biological target: Prostaglandin G/H synthase 1 (Homo sapiens, UniProt P23219); assay: Inhibition of COX1-mediated 12-HHT production in human platelet assessed as residual activity at 10 uM after 5 mins by HPLC analysis
Procedure, shortened: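 Washed human platelets, 10^8/mL in PBS with 1 mM CaCl2, preincubated with compound 4 min at 4 °C then 1 min at 37 °C. 5 µM AA added for 5 min at 37 °C. Methanol/HCl stop, PGB1 added, 12-HHT by HPLC. Residual activity at 10 µM. IC50 by interpolation from 4–5 concentrations.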

[2] = biological target: T1, Prostaglandin G/H synthase 2 (Homo sapiens, UniProt P35354); assay: Inhibition of COX2-mediated 6-keto PGF1alpha production in IL1-beta stimulated human A549 cells after 10 mins by EIA; format: cell-based
T1 sequence (P35354 whole entry): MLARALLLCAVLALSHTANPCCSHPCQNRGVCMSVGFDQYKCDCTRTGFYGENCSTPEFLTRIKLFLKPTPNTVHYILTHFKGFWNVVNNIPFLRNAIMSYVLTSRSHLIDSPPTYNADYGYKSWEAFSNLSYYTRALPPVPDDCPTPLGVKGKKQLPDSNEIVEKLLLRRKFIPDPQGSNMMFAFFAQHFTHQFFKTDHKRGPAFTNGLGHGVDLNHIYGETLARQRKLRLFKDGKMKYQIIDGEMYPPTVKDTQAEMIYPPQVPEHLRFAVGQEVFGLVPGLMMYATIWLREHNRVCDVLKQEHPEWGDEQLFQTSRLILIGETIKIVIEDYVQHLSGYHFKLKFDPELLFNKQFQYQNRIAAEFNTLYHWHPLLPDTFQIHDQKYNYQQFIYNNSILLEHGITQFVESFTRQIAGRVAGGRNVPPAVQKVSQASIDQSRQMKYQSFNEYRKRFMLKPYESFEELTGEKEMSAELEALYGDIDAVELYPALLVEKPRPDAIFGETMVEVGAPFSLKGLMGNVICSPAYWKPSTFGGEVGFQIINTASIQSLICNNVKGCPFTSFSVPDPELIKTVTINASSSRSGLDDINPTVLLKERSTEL
Procedure, shortened: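 A549 cells stimulated with IL-1β (1 ng/ml) 72 h in DMEM with 2% FCS, trypsinized and washed. 10^6 cells/mL PBS with 1 mM CaCl2 preincubated with compound 10 min at 37 °C. 3 µM AA added for 15 min at 37 °C, stopped on ice. 6-keto PGF1α in supernatant measured by EIA.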

A549 = assay: Inhibition of mPGES1-mediated PGE2 production in IL1-beta stimulated human A549 cells assessed as residual activity at 10 uM after 15 mins; format: cell-based
Procedure, shortened: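 Microsomes from IL-1β (1 ng/ml, 72 h) stimulated A549 cells, diluted in 0.1 M potassium phosphate pH 7.4 with 2.5 mM glutathione. Compound or 1% DMSO added, 15 min at 4 °C. Started with 20 µM PGH2 (final), 1 min at 4 °C. Stopped with FeCl2/citric acid containing 11β-PGE2 internal standard. PGE2 by RP-C18 solid-phase extraction and peak integration.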

[3] = biological target: T2, Polyunsaturated fatty acid lipoxygenase ALOX12 (Homo sapiens) (UniProt P18054); assay: Inhibition of 12-Lipoxygenase-mediated 12-HETE in human neutrophil assessed as residual activity at 30 uM after 15 mins by HPLC analysis
T2 sequence (whole entry): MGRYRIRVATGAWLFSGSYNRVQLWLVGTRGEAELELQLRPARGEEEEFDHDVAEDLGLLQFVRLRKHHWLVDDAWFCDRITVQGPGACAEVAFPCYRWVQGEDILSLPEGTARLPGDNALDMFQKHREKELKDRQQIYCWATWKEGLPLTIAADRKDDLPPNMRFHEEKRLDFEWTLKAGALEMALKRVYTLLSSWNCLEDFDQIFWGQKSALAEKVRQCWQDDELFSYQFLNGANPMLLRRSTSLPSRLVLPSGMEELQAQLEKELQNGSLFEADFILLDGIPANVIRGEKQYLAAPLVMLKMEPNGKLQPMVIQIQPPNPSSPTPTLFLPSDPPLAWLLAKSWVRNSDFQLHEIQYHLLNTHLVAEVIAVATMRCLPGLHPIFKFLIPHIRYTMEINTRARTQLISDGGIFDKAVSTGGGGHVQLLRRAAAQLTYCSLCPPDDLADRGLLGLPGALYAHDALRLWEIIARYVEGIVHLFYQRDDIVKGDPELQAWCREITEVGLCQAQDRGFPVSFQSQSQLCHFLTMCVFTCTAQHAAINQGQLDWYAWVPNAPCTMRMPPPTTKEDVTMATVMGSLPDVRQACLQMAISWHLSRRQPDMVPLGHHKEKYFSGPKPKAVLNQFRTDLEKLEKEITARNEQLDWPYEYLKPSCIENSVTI
Procedure, shortened: (§1)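 Freshly isolated human blood neutrophils, 5 × 10^6/mL in PBS pH 7.4 with 1 mg/mL glucose and 1 mM CaCl2, preincubated with compound 15 min at RT. Stimulated with 2.5 µM A23187 plus 20 µM AA for 10 min at 37 °C. Stopped with methanol/HCl, PGB1 internal standard. 12-HETE or 15-HETE measured by HPLC. Residual activity tested at 30 µM.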

[4] = biological target: T3, Polyunsaturated fatty acid lipoxygenase ALOX15 (Homo sapiens) (UniProt P16050); assay: Inhibition of 15-Lipoxygenase-mediated 15-HETE in human neutrophil assessed as residual activity at 30 uM after 15 mins by HPLC analysis; procedure, shortened: as §1
T3 sequence (whole entry): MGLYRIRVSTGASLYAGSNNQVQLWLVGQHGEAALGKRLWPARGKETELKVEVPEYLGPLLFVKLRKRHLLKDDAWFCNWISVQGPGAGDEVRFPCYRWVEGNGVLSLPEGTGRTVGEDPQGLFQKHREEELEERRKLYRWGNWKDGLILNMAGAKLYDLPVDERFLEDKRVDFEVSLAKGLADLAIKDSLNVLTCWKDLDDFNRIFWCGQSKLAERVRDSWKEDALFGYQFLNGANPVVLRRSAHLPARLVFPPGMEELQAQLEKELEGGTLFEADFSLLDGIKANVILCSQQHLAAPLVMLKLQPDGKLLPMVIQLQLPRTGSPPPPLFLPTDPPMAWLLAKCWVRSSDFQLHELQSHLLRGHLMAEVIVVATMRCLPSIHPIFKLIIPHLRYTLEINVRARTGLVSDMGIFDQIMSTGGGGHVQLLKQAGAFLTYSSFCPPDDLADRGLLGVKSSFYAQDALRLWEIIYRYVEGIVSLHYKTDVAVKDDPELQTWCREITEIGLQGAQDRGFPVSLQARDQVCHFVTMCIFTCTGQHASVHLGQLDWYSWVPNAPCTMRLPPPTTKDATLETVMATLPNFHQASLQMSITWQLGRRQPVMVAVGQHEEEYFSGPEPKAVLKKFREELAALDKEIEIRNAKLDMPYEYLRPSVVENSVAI

Sequence of Prostaglandin G/H synthase 1 (P23219 whole entry): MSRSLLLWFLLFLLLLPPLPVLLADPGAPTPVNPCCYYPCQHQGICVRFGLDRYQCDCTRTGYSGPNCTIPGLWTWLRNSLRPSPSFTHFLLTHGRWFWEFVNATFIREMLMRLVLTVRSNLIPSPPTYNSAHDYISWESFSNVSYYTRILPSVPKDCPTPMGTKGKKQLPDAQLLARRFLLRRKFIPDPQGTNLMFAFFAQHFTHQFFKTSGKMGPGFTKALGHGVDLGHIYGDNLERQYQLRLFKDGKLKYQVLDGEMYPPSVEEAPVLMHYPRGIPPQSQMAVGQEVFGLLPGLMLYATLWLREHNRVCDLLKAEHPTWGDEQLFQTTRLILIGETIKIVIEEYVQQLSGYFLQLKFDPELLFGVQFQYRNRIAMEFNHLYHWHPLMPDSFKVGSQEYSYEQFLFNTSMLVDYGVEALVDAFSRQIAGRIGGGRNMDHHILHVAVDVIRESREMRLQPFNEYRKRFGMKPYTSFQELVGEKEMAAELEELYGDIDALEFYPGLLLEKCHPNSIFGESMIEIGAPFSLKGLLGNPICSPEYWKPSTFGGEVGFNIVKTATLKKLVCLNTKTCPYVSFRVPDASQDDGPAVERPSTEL

Row | Compound | Activity [1] [%] | IC50 [2] [µM] | Activity [3] [%] | Activity [4] [%] | Activity (A549) [%]
1 | Cc1ccc(-c2cc(CCC(=O)N3CCN(Cc4ccc(C(C)(C)C)cc4)CC3)nn2-c2ccccc2)cc1 | 21 | > 10 | 118 | 261 | 84.6
2 | CCOC(=O)C1CCN(C(=O)CCc2cc(-c3ccc(C)cc3)n(-c3ccccc3)n2)CC1 | 57.1 | > 10 | 98 | 196 | 82.6
3 | CC(C)(C)c1ccc(CN2CCN(C(=O)CCc3cc(-c4ccc(F)cc4)n(-c4ccc(Cl)nn4)n3)CC2)cc1 | 82.9 | > 10 | 103 | 175 | 75.6
4 | Cc1ccc(-c2cc(CCC(=O)Oc3ccc(C(C)C)cc3)nn2-c2ccc3ccccc3n2)cc1 | – | > 10 | 67.8 | 92 | 88
5 | CCOC(=O)C1CCN(C(=O)CCc2cc(-c3ccc(C)cc3)n(-c3ccc4ccccc4n3)n2)CC1 | 15.9 | > 10 | 91.9 | 149 | 84

More lines, main results first:

Row | Activity [1] [%] | IC50 [2] [µM] | Activity [3] [%] | Activity [4] [%] | Compound | Activity (A549) [%]
6 | 51.1 | > 10 | 77.1 | – | Cc1ccc(-c2cc(CCC(=O)Oc3ccc(C(C)C)cc3)nn2-c2ccc(Cl)nn2)cc1 | 91.4
7 | 102 | > 10 | 90.4 | 71 | CCOC(=O)C1CCN(C(=O)CCc2cc(-c3ccc(C(F)(F)F)cc3)n(-c3ccc(Cl)nn3)n2)CC1 | 103
8 | 10.6 | > 10 | 67.2 | 124 | Cc1ccc(-c2cc(CCC(=O)Oc3ccc(C(C)C)cc3)nn2-c2ccccc2)cc1 | 108
9 | 8.2 | > 10 | 111 | 145 | Cc1ccc(-c2cc(CCC(=O)N3CCN(Cc4ccc(C(C)(C)C)cc4)CC3)nn2-c2ccc3ccccc3n2)cc1 | 75

— ChEMBL document CHEMBL1828531, “Pyrazol-3-propanoic acid derivatives as novel inhibitors of leukotriene biosynthesis in human neutrophils” (Eur J Med Chem, 2011)
